Calls of active or inactive are those of the source. The calls are words filed in the database; no cut-off is given here.

In data set [1] the test system is Rattus norvegicus. Kind of data set: Antialzheimer activity in Wistar rat scopolamine-induced cognition impairment model assessed as decrease in amount of errors plus baits not found during exploration at 1 umol/100 g body weight, ip treated for 5 mins prior to scopolamine-challenge measured after 20 to 120 mins by eight-arm radial maze test. The data set is classed as functional, organism-based. The gist of the method: (§1)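 Female 60-day-old Wistar rats (Han:Wist) trained in an eight-arm radial maze to error-free trials under 60 s on three consecutive days; each animal served as its own control. Test agent given i.p. in saline 5 min before scopolamine (0.05 mg/100 g b. wt., i.p. in saline). Errors plus baits not found after 10 min, and total searching time, recorded before and 20, 60, 120 min after scopolamine; n = 14, mean ± SEM.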

Data set [2] deals with Amyloid-beta precursor protein (Homo sapiens) (UniProt P05067). Kind of data set: Inhibition of amyloid beta (1 to 42) aggregation (unknown origin) at 5 to 100 uM after 1 hr by thioflavin T fluorescence assay. The gist of the method: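 Aβ42 stock 200 μM in DMSO, centrifuged 12,000 rpm 10 min; supernatant used. ThT in 50 mM glycine-NaOH pH 8.5 then added. Fluorescence read at ex 430 / em 488 nm. Curcumin as positive control.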
Chain of Amyloid-beta precursor protein (Homo sapiens) (P05067 whole entry): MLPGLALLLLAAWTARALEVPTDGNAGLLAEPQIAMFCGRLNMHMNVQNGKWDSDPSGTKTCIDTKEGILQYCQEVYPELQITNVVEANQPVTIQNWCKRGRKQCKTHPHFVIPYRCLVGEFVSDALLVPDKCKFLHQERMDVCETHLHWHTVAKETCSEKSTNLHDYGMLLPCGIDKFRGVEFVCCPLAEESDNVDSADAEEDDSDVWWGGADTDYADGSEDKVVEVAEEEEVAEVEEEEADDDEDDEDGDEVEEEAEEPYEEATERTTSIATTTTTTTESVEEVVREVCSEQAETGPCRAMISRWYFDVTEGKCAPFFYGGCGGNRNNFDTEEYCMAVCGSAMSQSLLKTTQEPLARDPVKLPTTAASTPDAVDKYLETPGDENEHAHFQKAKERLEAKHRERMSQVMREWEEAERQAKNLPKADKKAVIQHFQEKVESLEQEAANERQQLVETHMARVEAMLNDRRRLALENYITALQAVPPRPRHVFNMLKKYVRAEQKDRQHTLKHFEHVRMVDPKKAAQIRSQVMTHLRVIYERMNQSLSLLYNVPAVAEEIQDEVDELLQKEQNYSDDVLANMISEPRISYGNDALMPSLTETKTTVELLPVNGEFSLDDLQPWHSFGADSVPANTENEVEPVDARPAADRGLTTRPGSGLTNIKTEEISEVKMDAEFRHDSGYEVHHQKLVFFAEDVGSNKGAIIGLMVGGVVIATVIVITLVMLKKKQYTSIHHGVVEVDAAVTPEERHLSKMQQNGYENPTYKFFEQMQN

The test system of the next data set is PC-12. Kind of data set: Neuroprotective activity in rat PC12 cells assessed as decrease in amyloid beta (1 to 42)-induced cytotoxicity at 0.08 to 10 uM after 24 hrs by MTT assay. The data set is classed as functional, cell-based. The gist of the method: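 PC12 cells grown in F-12 with 10% FBS, 37 °C, 5% CO2. Seeded at 2000 cells/well for 24 h. Aβ42 pretreated with HFIP, then brought to 100 μM in medium and held at 4 °C for 24 h. Compound (final […]–10 μM, DMSO <0.5%) given with Aβ42 (final 5 μM) for 24 h. MTT 4 h, formazan read at 540 nm. Expressed as % of control; three independent trials, mean ± SEM.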

In data set [3] the test system is Rattus norvegicus. Kind of data set: Antialzheimer activity in Wistar rat scopolamine-induced cognition impairment model assessed as total exploration time at 1 umol/100 g body weight, ip treated for 5 mins prior to scopolamine-challenge by eight-arm radial maze test relative to control. Type of data set: functional. An outline of the steps:
as §1

A further data set concerns the target Acetylcholinesterase (Electrophorus electricus, UniProt O42275). Description: Inhibition of electric eel AChE using acetylthiocholine iodide as substrate preincubated for 5 mins followed by substrate addition measured after 5 mins by Ellman's method.
The next data set addresses Cholinesterase (Equus caballus, UniProt P81908). Kind of data set: Inhibition of equine serum BChE using butyrylthiocholine iodide as substrate preincubated for 5 mins followed by substrate addition measured after 5 mins by Ellman's method. An outline of the steps: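 Ellman's method with equine serum BChE and butyrylthiocholine iodide; DTNB read-out at 412 nm, 25 °C. Phosphate buffer pH 8.0. At least five concentrations (normally 10^-4 to 10^-9 M), each in triplicate, to build the inhibition curve. Data are means of at least three determinations.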

Data set [4] can be described thus: Selectivity ratio of IC50 for electric eel AChE to IC50 for equine serum BChE. The gist of the method:
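AChE is electric eel Type VI-S with acetylthiocholine; BChE is equine serum with butyrylthiocholine. At least five concentrations, each in triplicate. Ratio = IC50(AChE)/IC50(BChE).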

Data set [5] in a line: Induction of nitric oxide release in PBS at 100 uM at pH 7.4 after 24 hrs by Griess method relative to control. As to conditions: buffer, pH 7.4, 24 h. The data set is classed as physicochemical. The gist of the method: (§2)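 Test compound at 100 µM in phosphate buffer pH 7.4, alone or with 90 µL rat serum added, incubated 37 °C for 24 h. Griess reagent added, then 30 min at 37 °C with gentle shaking; absorbance read at 540 nm and blank-corrected. Nitrite quantified against an NaNO2 calibration curve and expressed as % of a theoretical 1 mol NO per mol nitrate; n = 3.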

A short description of data set [6]: Induction of nitric oxide release in PBS at 100 uM at pH 7.4 after 24 hrs by Griess method in presence of rat serum. The data set is classed as physicochemical. As to conditions: pH 7.4, 24 h. The gist of the method: as §2
In data set [7] the test system is Rattus norvegicus. Kind of data set: Toxicity in Wistar rat assessed as change in movement at 1 umol/100 g body weight, ip. Type of data set: organism-based. As to conditions: in vivo.
Data set [8] has as its system Rattus norvegicus. Kind of data set: Toxicity in Wistar rat scopolamine-induced cognition impairment model assessed as change in movement at 1 umol/100 g body weight, ip. Type of data set: organism-based. As to conditions: in vivo. The gist of the method: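 60-day-old female Wistar rats were trained in an eight-arm radial maze to no errors in under 60 s on 3 consecutive days; each rat served as its own control. Compound in saline was given i.p., then scopolamine (0.05 mg/100 g, saline, i.p.) 5 min later. Errors plus baits not found after 10 min and total searching time were recorded before and 20, 60 and 120 min after scopolamine; n = 14, mean ± SEM.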

Chain of Cholinesterase (P81908 whole entry): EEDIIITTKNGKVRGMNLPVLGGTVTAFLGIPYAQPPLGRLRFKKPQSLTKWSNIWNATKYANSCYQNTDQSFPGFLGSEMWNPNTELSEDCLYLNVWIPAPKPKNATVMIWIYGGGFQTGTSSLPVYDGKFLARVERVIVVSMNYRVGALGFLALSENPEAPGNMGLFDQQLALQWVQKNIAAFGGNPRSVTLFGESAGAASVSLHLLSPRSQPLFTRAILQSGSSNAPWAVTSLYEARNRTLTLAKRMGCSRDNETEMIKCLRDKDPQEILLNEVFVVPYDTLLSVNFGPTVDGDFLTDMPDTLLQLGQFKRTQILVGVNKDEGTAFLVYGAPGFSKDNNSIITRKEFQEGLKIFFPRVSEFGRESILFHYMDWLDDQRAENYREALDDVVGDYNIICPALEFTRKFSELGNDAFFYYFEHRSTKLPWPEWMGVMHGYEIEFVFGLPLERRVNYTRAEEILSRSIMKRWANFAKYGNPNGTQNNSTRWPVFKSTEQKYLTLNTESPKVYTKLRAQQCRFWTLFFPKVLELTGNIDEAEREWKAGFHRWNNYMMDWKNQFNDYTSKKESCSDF
Chain of Acetylcholinesterase (O42275 whole entry): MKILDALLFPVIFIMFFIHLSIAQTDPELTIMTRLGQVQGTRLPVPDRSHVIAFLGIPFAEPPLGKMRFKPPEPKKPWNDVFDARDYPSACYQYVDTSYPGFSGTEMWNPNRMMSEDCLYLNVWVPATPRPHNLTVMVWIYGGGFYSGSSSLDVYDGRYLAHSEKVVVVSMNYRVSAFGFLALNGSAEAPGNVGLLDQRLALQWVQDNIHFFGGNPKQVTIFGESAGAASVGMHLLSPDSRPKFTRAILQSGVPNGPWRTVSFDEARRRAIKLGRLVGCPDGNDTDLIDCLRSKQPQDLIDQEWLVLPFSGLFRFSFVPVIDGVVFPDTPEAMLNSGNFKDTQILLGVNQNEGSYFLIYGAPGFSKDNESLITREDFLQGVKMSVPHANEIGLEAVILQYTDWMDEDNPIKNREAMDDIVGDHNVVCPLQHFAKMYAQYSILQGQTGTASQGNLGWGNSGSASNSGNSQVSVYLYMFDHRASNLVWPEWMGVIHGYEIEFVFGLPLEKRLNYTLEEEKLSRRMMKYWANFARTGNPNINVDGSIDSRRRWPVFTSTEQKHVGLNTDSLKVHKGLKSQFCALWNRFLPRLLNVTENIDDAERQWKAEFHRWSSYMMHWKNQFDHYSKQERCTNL

For the compound `COc1ccc2c3c1O[C@H]1C[C@@H](O)C=C[C@@]31CCN(C)C2`, the result with Rattus norvegicus [1], in the data set on PC-12 and with Rattus norvegicus [3] was inactive. For the same compound, in data set [2], the inhibition entry was “inactive”.

Turning to `COc1ccc2c(c1)[nH]c1cccc(CN(C(=O)CCO[N+](=O)[O-])C(C)C)c12`, the outcome with Rattus norvegicus [1] was Active. For the same compound, the IC50 against Acetylcholinesterase is 2.21 µM; on Cholinesterase it was 2.5 µM. Further, in data set [4], the Ratio IC50 came to 0.88. Also, the Activity is reported as 4.8% in data set [5], “Active” in [6], “Non-toxic” in the data set on Rattus norvegicus [7] and “Non-toxic” in the data set with Rattus norvegicus [8]. Moreover, the Time in the data set on Rattus norvegicus [3] stood at 107 s.

For the origin of these results see ChEMBL document CHEMBL3124940, “Design, synthesis and biological evaluation of D-ring opened galantamine analogs as multifunctional anti-Alzheimer agents” (Eur J Med Chem, 2014).
